Test results from ChEMBL document CHEMBL1944617, “Near infrared active heptacyanine dyes with unique cancer-imaging and cytotoxic properties” (Bioorg Med Chem Lett, 2012).
pIC50: −log10 of the molar value. Calls of active or inactive are those of the source. The rule behind the calls is not given here.

Columns and labels:
HeLa [1] = assay: Cytotoxicity against human HeLa cells assessed as cell death at 5 to 20 uM after 24 hrs by trypan blue exclusion assay; format: functional
Summary of the method: (§1)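 Cells treated 24 h with dye at 5, 10 or 20 µM (PC-3 in RPMI; HeLa and HDF in DMEM; 10% FBS, 1% penicillin/streptomycin). Cells pelleted, PBS-washed, mixed 1:1 with 0.4% trypan blue in PBS pH 7.4, 5 min room temperature. Blue cells scored non-viable by microscope counting. Mean and SD of three independent experiments.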

PC-3 [2] = assay: Cytotoxicity against human PC3 cells assessed as cell death at 5 to 20 uM after 24 hrs by trypan blue exclusion assay; format: functional; summary of the method: as §1
[3] = Cytotoxicity against human HDF cells assessed as cell viability at 5 to 20 uM after 24 hrs by trypan blue exclusion assay; format: cell-based; conditions: for Activity: hdf, 24 h, 20 µM
Summary of the method: (§2)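 Primary human dermal fibroblasts in DMEM with 10% FBS and 1% pen/strep, dosed at 5, 10 or 20 µM for 24 h. Cells pelleted and washed with PBS, then mixed 1:1 with 0.4% trypan blue in PBS pH 7.4, 5 min RT. Blue cells scored non-viable by microscope counting. Mean ± SD of three independent experiments.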

HeLa [4] = assay: Cytotoxicity against human HeLa cells after 48 hrs by MTT assay; format: functional, cell-based
Summary of the method: (§3)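 HeLa and HDF in DMEM, PC-3 in RPMI, each with 10% FBS and 1% pen/strep. Seeded at 5 × 10³ cells/well, then given dye in DMSO (final DMSO 0.1%) at 0, 0.75, 1, 2, 5, 10, 15, 20 µM for 48 h. Washed twice with PBS, MTT added, 4 h at 37 °C in the dark. Formazan dissolved in DMSO, A570 read. IC50 taken from the survival-versus-concentration curve.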

PC-3 [5] = assay: Cytotoxicity against human PC3 cells after 48 hrs by MTT assay; format: functional, cell-based; conditions: for pIC50: PC-3, 48 h; summary of the method: as §3
[6] = Cytotoxicity against human HDF cells after 48 hrs by MTT assay; format: cell-based; conditions: for pIC50: Homo sapiens, HDF; for Activity: human, hdf; summary of the method: as §3
[7] = Cellular uptake in human PC3 cell cytoplasm at 20 uM after 8 hrs by fluorescence confocal microscopic analysis; format: ADME, cell-based; conditions: pc-3, 8 h
Summary of the method: (§4)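 PC-3 (RPMI) or primary human dermal fibroblasts (DMEM), 10% FBS, 1% pen/strep, grown on glass coverslips and exposed to dye at 20 µM for 8 h. Fixed in cold (−20 °C) methanol 10 min, blocked in 2% BSA/PBS at 37 °C 1 h, actin stained with fluorescent phalloidin 1 h RT, mounted with DAPI antifade. NIR dye imaged with ICG filter set and 780 nm LED.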

[8] = Cellular uptake in human HDF cell cytoplasm at 20 uM after 8 hrs by fluorescence confocal microscopic analysis; format: ADME, cell-based; summary of the method: as §4
[9] = Cytotoxicity against human HDF cells assessed as cell death at 5 to 10 uM after 24 hrs by trypan blue exclusion assay; format: cell-based; summary of the method: as §2
[10] = Cytotoxicity against human HDF cells assessed as cell death at 20 uM after 24 hrs by trypan blue exclusion assay; format: cell-based; summary of the method: as §2
HeLa [11] = assay: Cytotoxicity against human HeLa cells assessed as cell survival at 5 to 10 uM after 24 hrs by trypan blue exclusion assay; format: functional; summary of the method: as §1
PC-3 [12] = assay: Cytotoxicity against human PC3 cells assessed as cell survival at 5 to 10 uM after 24 hrs by trypan blue exclusion assay; format: functional; summary of the method: as §1
[13] = Cytotoxicity against human HDF cells assessed as cell survival at 5 to 10 uM after 24 hrs by trypan blue exclusion assay; format: cell-based; conditions: read-out: Survival; summary of the method: as §1

| Structure (SMILES) | Activity (HeLa [1]) | Activity (PC-3 [2]) | viability at 24 h, up to 20 µM ([3]; HDF cells, read-out: Activity) [%] | pIC50 (HeLa [4]) | pIC50 (PC-3 [5]) | pIC50 [6] | Drug uptake [7] | Drug uptake [8] | Activity [3] | Activity [6] | Activity [9] [%] | Activity [10] [%] | Survival (HeLa [11]) [%] | Survival (PC-3 [12]) [%] | viability at 24 h, up to 10 µM [13] [%] | Activity (HeLa [4]) | Activity (PC-3 [5]) |
| --- | --- | --- | --- | --- | --- | --- | --- | --- | --- | --- | --- | --- | --- | --- | --- | --- | --- |
| COC(=O)CCCCCN1/C(=C/C=C2\CCCC(/C=C/C3=[N+](CCCCCC(=O)OC)c4ccccc4C3(C)C)=C2Cl)C(C)(C)c2ccccc21.[Br-] | >90% | >90% | 100 | 6.10 | 5.52 | 5.00 | Active | Not Active |  |  |  |  |  |  |  |  |  |
| CC1(C)C(/C=C/C2=C(Cl)C(=C/C=C3\N(CCCCS(=O)(=O)[O-])c4ccccc4C3(C)C)/CCC2)=[N+](CCCCS(=O)(=O)[O-])c2ccccc21.[Na+] |  |  |  |  |  |  | Not Active | Not Active | Non-toxic | Non-toxic |  |  |  |  |  |  |  |
| COC(=O)CCCCCN1/C(=C/C=C2\CCCC(/C=C/C3=[N+](CCCCCC(=O)O)c4ccccc4C3(C)C)=C2Cl)C(C)(C)c2ccccc21.[Br-] | Active | Active |  | 6.00 | 5.70 | 5.30 | Active | Not Active |  |  | 10 | 80 | 20 | 20 | 85 |  |  |
| CC1(C)C(/C=C/C2=C(Cl)C(=C/C=C3/N(CCCCCC(=O)O)c4ccccc4C3(C)C)/CCC2)=[N+](CCCCCC(=O)O)c2ccccc21.[Br-] | inactive | inactive |  |  |  |  | Not Active | Not Active | Non-toxic | Non-toxic |  |  |  |  |  | inactive | inactive |
| CC1(C)C(/C=C/C2=C(Cl)C(=C/C=C3/N(CCCCS(=O)(=O)O)c4ccccc4C3(C)C)/CCC2)=[N+](CCCCS(=O)(=O)[O-])c2ccccc21 | inactive | inactive |  |  |  |  |  |  |  |  |  |  |  |  |  | inactive | inactive |
